Assay [1] has as its target T1, Protein cereblon/NAD-dependent protein deacetylase sirtuin-2 (Homo sapiens) (UniProt Q8IXJ6+Q96SW2). Description: Protac activity at CRBN/SIRT2 in human MCF7 cells assessed as SIRT2 degradation at 5 uM by immunoblot analysis. The class given is cell-based.
Another assay has as its system MDA-MB-231. As to the kind of experiment: Cytotoxicity against human MDA-MB-231 cells assessed as reduction in cell viability after 72 hrs. It counts as functional, cell-based. The procedure, abridged: (§1)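 Cells incubated with compound or thalidomide for 72 h; cell viability read out at the end of exposure.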
For assay [2], the target named is NAD-dependent protein deacylase sirtuin-5, mitochondrial (Homo sapiens, UniProt Q9NXA8). As to the kind of experiment: Inhibition of human SIRT5 deacetylation activity using H3K9Ac as substrate preincubated for 15 mins in presence of NAD+ followed by substrate addition by HPLC analysis. The essentials:
(§2)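 In vitro sirtuin reaction mixture with compound at a range of concentrations. Compound was preincubated with NAD+ and the enzyme before the substrate peptide was added. IC50 taken from the concentration series.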

The target in assay [3] is T2, NAD-dependent protein deacetylase sirtuin-3, mitochondrial (Homo sapiens, UniProt Q9NTG7).
T2 sequence (Q9NTG7 whole entry): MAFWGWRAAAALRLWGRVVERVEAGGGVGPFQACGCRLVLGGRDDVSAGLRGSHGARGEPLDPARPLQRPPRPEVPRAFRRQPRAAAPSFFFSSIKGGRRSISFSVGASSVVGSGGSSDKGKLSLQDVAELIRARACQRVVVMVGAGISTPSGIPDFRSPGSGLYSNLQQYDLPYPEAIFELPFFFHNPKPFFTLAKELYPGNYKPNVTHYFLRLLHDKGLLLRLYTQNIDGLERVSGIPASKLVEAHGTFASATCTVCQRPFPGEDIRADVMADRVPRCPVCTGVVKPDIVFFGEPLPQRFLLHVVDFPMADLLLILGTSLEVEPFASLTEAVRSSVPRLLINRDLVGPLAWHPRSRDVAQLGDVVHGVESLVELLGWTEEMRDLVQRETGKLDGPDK
As to the kind of experiment: Inhibition of human SIRT3 deacetylation activity using H3K9Ac as substrate preincubated for 15 mins in presence of NAD+ followed by substrate addition by HPLC analysis. The essentials: as §2

The target of assay [4] is T1, Protein cereblon/NAD-dependent protein deacetylase sirtuin-2 (Homo sapiens). Description: Protac activity at CRBN/SIRT2 in human MCF7 cells assessed as SIRT2 degradation at 5 to 10 uM after 48 hrs by immunoblot analysis. The note with it: dose microM 5-10, time 48.0 hrs. It counts as cell-based. The procedure, abridged: (§3)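 Cells exposed to compound at the indicated concentrations for 48 h. SIRT1, SIRT2 and SIRT3 levels were read by immunoblot.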

For another assay, the system named is MCF7. As to the kind of experiment: Cytotoxicity against human MCF7 cells assessed as reduction in cell viability after 72 hrs. It counts as functional, cell-based. The procedure, abridged: as §1
The target of assay [5] is T1, Protein cereblon/NAD-dependent protein deacetylase sirtuin-2 (Homo sapiens). As to the kind of experiment: Protac activity at CRBN/SIRT2 in human BT549 cells assessed as SIRT2 degradation at 5 to 10 uM after 48 hrs by immunoblot analysis. The conditions noted are these: BT-549, dose microM 5-10, time 48.0 hrs. It counts as cell-based. The procedure, abridged: as §3
On the technique in general: Immunoblotting shows a protein as a band on a membrane.

Assay [6] shares this target. As to the kind of experiment: Protac activity at CRBN/SIRT2 in human HEK293T cells stably expressing flag-tagged K-Ras4a assessed as inhibition of SIRT2 defatty-acylation at 10 uM incubated for 42 hrs followed by Alkyne-14 addition and measured after 6 hrs by immunoprecipitation based assay. The class given is cell-based. The conditions noted are these: HEK-293T. The procedure, abridged: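 HEK 293T cells stably expressing Flag-tagged K-Ras4a-G12V were treated for 42 h, then labelled with 50 μM Alk-14 for a further 6 h. K-Ras4a was immunoprecipitated via Flag, and a fluorescent dye was attached by click chemistry. NH2OH removed cysteine fatty acylation. Lysine fatty acylation was read by in-gel fluorescence and quantified relative to DMSO.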

Assay [7] concerns the target NAD-dependent protein deacylase sirtuin-6 (Homo sapiens, UniProt Q8N6T7). Description: Inhibition of human SIRT6 deacetylation activity using H3K9Ac as substrate preincubated for 15 mins in presence of NAD+ followed by substrate addition by HPLC analysis. The procedure, abridged:
as §2

Assay [8] deals with T1, Protein cereblon/NAD-dependent protein deacetylase sirtuin-2 (Homo sapiens). Description: Protac activity at CRBN/SIRT2 in human MDA-MB-468 cells assessed as SIRT2 degradation after 48 hrs by immunoblot analysis. It counts as cell-based. The procedure, abridged: (§4)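 In MDA-MB-231 and MDA-MB-468 cells, SIRT2 was assessed by immunoblot after compound treatment.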
For assay [9], the target named is T3, NAD-dependent protein deacetylase sirtuin-1 (Homo sapiens, UniProt Q96EB6).
T3 sequence (Q96EB6 whole entry): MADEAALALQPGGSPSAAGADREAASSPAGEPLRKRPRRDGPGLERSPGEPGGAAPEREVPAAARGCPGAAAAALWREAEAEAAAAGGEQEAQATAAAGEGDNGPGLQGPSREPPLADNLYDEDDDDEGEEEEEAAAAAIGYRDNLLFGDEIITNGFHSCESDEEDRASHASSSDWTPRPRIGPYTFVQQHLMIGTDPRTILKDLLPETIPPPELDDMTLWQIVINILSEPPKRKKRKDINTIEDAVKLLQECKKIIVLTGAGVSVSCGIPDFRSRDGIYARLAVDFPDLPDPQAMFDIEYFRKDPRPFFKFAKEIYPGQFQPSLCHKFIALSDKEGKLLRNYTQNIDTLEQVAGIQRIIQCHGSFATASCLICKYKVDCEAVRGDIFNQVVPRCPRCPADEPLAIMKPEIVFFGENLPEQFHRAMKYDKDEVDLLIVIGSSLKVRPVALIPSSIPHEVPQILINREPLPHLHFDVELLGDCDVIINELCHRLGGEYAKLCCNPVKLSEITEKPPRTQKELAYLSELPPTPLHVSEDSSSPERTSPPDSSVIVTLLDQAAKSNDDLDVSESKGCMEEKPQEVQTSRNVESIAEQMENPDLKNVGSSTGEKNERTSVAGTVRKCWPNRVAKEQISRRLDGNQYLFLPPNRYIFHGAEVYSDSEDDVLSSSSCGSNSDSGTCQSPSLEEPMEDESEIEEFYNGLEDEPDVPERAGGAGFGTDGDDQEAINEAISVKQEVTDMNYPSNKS
Description: Inhibition of human SIRT1 deacetylation activity using H3K9Ac as substrate preincubated for 15 mins in presence of NAD+ followed by substrate addition by HPLC analysis. The essentials:
as §2

The next assay is filed under the species Homo sapiens. As to the kind of experiment: Selectivity ratio of IC50 for inhibition of human SIRT1 deacetylation activity to IC50 for inhibition of human SIRT2 deacetylation activity. The essentials: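 Ratio of SIRT1 deacetylase IC50 to SIRT2 deacetylase IC50, both measured with compound, NAD+ and enzyme preincubated before peptide substrate addition.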

For assay [10], the target named is T1, Protein cereblon/NAD-dependent protein deacetylase sirtuin-2 (Homo sapiens). Description: Protac activity at CRBN/SIRT2 in human MCF7 cells assessed as SIRT2 degradation at 10 uM by immunoblot analysis. The class given is cell-based. The note with it: TDE = time-dependent effect. The essentials: (§5)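 MCF7 cells treated at a fixed concentration (10 or 25 μM) and harvested at several incubation times; SIRT2 level read by immunoblot.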

Assay [11] has the same target. As to the kind of experiment: Protac activity at CRBN/SIRT2 in human MCF7 cells assessed as SIRT2 degradation at 25 uM by immunoblot analysis. The class given is cell-based. The procedure, abridged: as §5
Assay [12] deals with T4, NAD-dependent protein deacetylase sirtuin-2 (Homo sapiens, UniProt Q8IXJ6).
T4 sequence (Q8IXJ6 whole entry): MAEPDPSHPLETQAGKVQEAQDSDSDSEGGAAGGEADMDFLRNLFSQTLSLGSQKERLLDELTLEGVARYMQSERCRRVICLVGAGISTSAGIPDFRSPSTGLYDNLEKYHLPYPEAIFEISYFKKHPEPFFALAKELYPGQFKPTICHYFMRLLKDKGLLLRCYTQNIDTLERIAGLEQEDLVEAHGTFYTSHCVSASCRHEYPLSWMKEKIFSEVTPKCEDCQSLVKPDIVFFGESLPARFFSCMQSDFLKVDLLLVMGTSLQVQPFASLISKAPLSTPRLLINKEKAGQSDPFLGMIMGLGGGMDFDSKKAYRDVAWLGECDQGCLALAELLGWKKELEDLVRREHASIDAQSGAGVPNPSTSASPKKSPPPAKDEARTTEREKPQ
As to the kind of experiment: Inhibition of human SIRT2 deacetylation activity using H3K9Ac as substrate in presence of NAD+ by HPLC analysis.

Assay [13] deals with T4, NAD-dependent protein deacetylase sirtuin-2. Description: Inhibition of human SIRT2 defatty-acylation activity using peptide substrate preincubated in presence of NAD+ followed by substrate addition by HPLC analysis. The procedure, abridged: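 SIRT2 defatty-acylase reaction with compound at a range of concentrations. Compound was preincubated with NAD+ and SIRT2 before the peptide substrate was added. IC50 derived from the dose series.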

Assay [14] has the same target. Description: Inhibition of human SIRT2 defatty-acylation activity using peptide substrate in presence of NAD+ by HPLC analysis.
Assay [15] has the same target. As to the kind of experiment: Inhibition of human SIRT2 deacetylation activity using H3K9Ac as substrate preincubated for 15 mins in presence of NAD+ by HPLC analysis. The procedure, abridged:
as §2

Assay [16] concerns the target T5, Protein cereblon/NAD-dependent protein deacetylase sirtuin-1 (Homo sapiens) (UniProt Q96EB6+Q96SW2). Description: Protac activity at CRBN/SIRT1 in human BT549 cells assessed as SIRT1 degradation at 5 to 10 uM after 48 hrs by immunoblot analysis. The conditions noted are these: BT-549, dose microM 5-10, time 48.0 hrs. It counts as cell-based. The essentials:
(§6)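 MCF7 or BT-549 cells exposed to inhibitor at the indicated concentrations for 48 h; SIRT1, SIRT2 and SIRT3 levels read by immunoblot.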

In assay [17] the target is T5, Protein cereblon/NAD-dependent protein deacetylase sirtuin-1 (Homo sapiens). As to the kind of experiment: Protac activity at CRBN/SIRT1 in human MCF7 cells assessed as SIRT1 degradation at 5 to 10 uM after 48 hrs by immunoblot analysis. The class given is cell-based. The conditions noted are these: dose microM 5-10, time 48.0 hrs. The procedure, abridged: as §6

Assay [18] concerns the target T6, Protein cereblon/NAD-dependent protein deacetylase sirtuin-3, mitochondrial (Homo sapiens) (UniProt Q9NTG7+Q96SW2). Description: Protac activity at CRBN/SIRT3 in human MCF7 cells assessed as SIRT3 degradation at 5 to 10 uM after 48 hrs by immunoblot analysis. It counts as cell-based. The conditions noted are these: dose microM 5-10, time 48.0 hrs. The essentials: as §6

Assay [19] deals with T1, Protein cereblon/NAD-dependent protein deacetylase sirtuin-2 (Homo sapiens). As to the kind of experiment: Protac activity at CRBN/SIRT2 in human MDA-MB-231 cells assessed as SIRT2 degradation after 48 hrs by immunoblot analysis. The class given is cell-based. The essentials:
as §4

Assay [20] addresses T6, Protein cereblon/NAD-dependent protein deacetylase sirtuin-3, mitochondrial (Homo sapiens). As to the kind of experiment: Protac activity at CRBN/SIRT3 in human BT549 cells assessed as SIRT3 degradation at 5 to 10 uM after 48 hrs by immunoblot analysis. The class given is cell-based. The conditions noted are these: BT-549, dose microM 5-10, time 48.0 hrs. The procedure, abridged:
as §6

Among the data in ChEMBL document CHEMBL4725483, “Simultaneous Inhibition of SIRT2 Deacetylase and Defatty-Acylase Activities via a PROTAC Strategy” (ACS Med Chem Lett, 2020) are Activity, IC50 and Ratio IC50 values, retold here.

The structures appear in SMILES notation. The source made the active and inactive calls. The rule behind the calls is not given here.

By IC50 is commonly meant the concentration at which inhibition is half-maximal.

T1 sequence (Q96SW2 whole entry, looked up, one chain of several): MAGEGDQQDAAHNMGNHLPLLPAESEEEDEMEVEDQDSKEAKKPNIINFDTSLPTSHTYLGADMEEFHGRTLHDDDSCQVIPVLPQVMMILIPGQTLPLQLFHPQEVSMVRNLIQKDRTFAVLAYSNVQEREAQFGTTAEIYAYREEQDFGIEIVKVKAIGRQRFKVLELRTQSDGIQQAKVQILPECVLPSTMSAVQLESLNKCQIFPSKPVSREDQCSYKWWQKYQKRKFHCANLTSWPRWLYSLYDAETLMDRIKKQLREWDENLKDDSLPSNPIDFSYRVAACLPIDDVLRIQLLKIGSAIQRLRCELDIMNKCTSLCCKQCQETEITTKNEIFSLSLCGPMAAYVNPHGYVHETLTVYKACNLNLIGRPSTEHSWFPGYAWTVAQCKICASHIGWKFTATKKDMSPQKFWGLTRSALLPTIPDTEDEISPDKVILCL
NAD-dependent protein deacylase sirtuin-6, sequence (Q8N6T7 whole entry): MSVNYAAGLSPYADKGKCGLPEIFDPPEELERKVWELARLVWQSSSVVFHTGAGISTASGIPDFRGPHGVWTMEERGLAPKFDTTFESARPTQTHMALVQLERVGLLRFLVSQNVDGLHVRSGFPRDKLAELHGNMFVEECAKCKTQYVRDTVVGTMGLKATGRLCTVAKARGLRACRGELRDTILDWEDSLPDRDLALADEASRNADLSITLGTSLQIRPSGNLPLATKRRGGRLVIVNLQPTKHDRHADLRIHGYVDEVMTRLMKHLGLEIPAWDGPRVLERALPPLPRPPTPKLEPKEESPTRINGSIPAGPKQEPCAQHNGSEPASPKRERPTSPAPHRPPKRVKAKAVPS
T6 sequence (Q96SW2 whole entry, looked up, one chain of several): as the sequence (Q96SW2 whole entry, looked up, one chain of several) above
NAD-dependent protein deacylase sirtuin-5, mitochondrial, sequence (Q9NXA8 whole entry): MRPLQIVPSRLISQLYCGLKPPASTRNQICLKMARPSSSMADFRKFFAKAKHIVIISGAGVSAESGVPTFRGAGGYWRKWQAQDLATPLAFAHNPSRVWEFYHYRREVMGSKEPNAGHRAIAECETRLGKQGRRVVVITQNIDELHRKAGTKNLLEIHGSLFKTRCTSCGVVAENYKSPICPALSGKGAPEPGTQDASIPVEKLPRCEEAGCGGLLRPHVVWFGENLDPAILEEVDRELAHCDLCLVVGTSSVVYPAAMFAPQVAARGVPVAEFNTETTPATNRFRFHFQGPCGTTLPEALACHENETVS
T5 sequence (Q96SW2 whole entry, looked up, one chain of several): as the sequence (Q96SW2 whole entry, looked up, one chain of several) above

For `O=C(O)CCOCCOCCOCCOCCNc1cccc2c1C(=O)N(C1CCC(=O)NC1=O)C2=O` (centres undefined), the outcome in assay [1] was inactive.

For the compound `CCCCCCCCCCCCCC(=S)NCCCC[C@H](NC(=O)OCc1ccccc1)C(=O)Nc1ccccc1`, the outcome with MDA-MB-231 and in the assay with MCF7 was Active. Besides, the IC50 in assay [2], in assay [3] and in [7] was more than 83 µM throughout. The result in [4], in [5] and in assay [6] was inactive.

In the case of `CCCCCCCCCCCCCC(=S)NCCCC[C@H](NC(=O)CCOCCOCCOCCOCCNc1cccc2c1C(=O)N(C1CCC(=O)N(C)C1=O)C2=O)C(=O)Nc1ccccc1` (some centres undefined), the outcome in assay [1] was inactive.

Turning to `CCCCCCCCCCCCCC(=S)NCCCC[C@H](NC(=O)CCOCCOCCNc1cccc2c1C(=O)N(C1CCC(=O)NC1=O)C2=O)C(=O)Nc1ccccc1` (some centres undefined), the result in assay [8], in assay [4], in [5] and in assay [19] was Active. Also, the 50% inhibitory concentration (IC50) in assay [9] was 37 µM; in [12], 0.12 µM; in assay [2], more than 83 µM; in assay [3] it was more than 83 µM; in assay [13], 0.17 µM; in assay [14], more than 83 µM. Besides, the IC50 in assay [15] was 0.069 µM; in assay [7], more than 83 µM. Besides, the Ratio IC50 in the assay filed under Homo sapiens amounted to 500. Moreover, the Activity result in [10] was “Tde”. The outcome in [11], in assay [16], in assay [17], in assay [18] and in assay [20] was inactive.
